Data as given in ChEMBL document CHEMBL1124382, “Synthesis and radioprotective activity of dipeptide cysteamine and cystamine derivatives” (J Med Chem, 1989).
Values joined by “and” are separate entries in the source; they are usually repeats but may differ in a detail not shown here. Equal values may be shown once.

Columns and labels:
[1] = The compound was tested for toxicity in mice, expressed as LD50; format: organism-based; conditions: in vivo
Method in brief: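 Three-month-old inbred albino CXVII mice (about 25 g) received compounds dissolved in distilled water by intraperitoneal injection. A preliminary study set the dose range. Five groups of 10 mice then each received a different dose within that range. LD50 was derived by probit analysis.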

Mus musculus [2] = experiment: The compound was tested for radioprotective activity (DRF) in mice 15 min before whole body irradiation with value in braces indicating the administered dose in mg/Kg
Mus musculus [3] = experiment: The compound was tested for radioprotective activity (DRF) in mice 2 hours before whole body irradiation with value in braces indicating the administered dose in mg/Kg

Structure (SMILES)	LD50 [1] [mg/kg]	DRF (Mus musculus [2])	DRF (Mus musculus [3])
CC(=O)SCCNC(=O)CNC(=O)[C@@H](C)N	1500	1.55 and 1	1
NCC(=O)NCC(=O)NCCSSCCNC(=O)CNC(=O)CN	2000	1.1 and 1	1
CC(=O)SCCNC(=O)[C@H](C)NC(=O)CN	1500	1.25	1
C[C@H](N)C(=O)NCC(=O)NCCSSCCNC(=O)CNC(=O)[C@@H](C)N	1500	1.35 and 1	–
C[C@H](NC(=O)CN)C(=O)NCCSSCCNC(=O)[C@@H](C)NC(=O)CN	800	1.1	–
CC(=O)SCCNC(=O)CNC(=O)CN	2400	1.55	–
CC(=O)SCCNC(=O)CN	1500	1.4 and 1	1
